Measured values: BindingDB's records for doi:10.1016/j.ejmech.2011.01.042 (Ludwig-Maximilians-University Munich, 2011)
Structures can show the parent of a compound that is named as a salt.

Columns and labels:
[1] = molecular target: T1, Sodium- and chloride-dependent GABA transporter 2 (Mus musculus, UniProt P31649); test: Inhibition of mouse GAT2-mediated [3H]GABA uptake expressed in human HEK cells
T1 sequence (P31649 whole entry): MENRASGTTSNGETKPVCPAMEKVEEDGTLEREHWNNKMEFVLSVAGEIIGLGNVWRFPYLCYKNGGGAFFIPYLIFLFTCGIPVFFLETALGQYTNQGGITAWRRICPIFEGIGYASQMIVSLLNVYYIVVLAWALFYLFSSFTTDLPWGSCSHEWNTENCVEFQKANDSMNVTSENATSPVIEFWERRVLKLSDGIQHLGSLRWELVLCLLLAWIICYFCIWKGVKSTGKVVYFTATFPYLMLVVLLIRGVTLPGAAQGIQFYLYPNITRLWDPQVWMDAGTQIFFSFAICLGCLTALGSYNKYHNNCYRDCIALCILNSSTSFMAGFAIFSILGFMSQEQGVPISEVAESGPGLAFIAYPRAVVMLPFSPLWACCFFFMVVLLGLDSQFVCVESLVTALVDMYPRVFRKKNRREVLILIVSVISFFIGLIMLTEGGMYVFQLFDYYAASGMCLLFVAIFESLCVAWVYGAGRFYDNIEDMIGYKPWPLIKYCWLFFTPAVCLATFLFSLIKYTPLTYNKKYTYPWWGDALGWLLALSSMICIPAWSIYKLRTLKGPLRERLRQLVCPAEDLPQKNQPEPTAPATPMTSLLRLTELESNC
Summary of the method: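 The value is pIC50, given as mean ± SEM of three independent experiments, each run in triplicate. Where only two experiments were run, uptake is reported rather than pIC50.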

[2] = molecular target: T2, Sodium- and chloride-dependent GABA transporter 3 (Mus musculus, UniProt P31650); test: Inhibition of mouse GAT3-mediated [3H]GABA uptake expressed in human HEK cells assessed as specific binding remaining at 1 mM
T2 sequence (P31650 whole entry): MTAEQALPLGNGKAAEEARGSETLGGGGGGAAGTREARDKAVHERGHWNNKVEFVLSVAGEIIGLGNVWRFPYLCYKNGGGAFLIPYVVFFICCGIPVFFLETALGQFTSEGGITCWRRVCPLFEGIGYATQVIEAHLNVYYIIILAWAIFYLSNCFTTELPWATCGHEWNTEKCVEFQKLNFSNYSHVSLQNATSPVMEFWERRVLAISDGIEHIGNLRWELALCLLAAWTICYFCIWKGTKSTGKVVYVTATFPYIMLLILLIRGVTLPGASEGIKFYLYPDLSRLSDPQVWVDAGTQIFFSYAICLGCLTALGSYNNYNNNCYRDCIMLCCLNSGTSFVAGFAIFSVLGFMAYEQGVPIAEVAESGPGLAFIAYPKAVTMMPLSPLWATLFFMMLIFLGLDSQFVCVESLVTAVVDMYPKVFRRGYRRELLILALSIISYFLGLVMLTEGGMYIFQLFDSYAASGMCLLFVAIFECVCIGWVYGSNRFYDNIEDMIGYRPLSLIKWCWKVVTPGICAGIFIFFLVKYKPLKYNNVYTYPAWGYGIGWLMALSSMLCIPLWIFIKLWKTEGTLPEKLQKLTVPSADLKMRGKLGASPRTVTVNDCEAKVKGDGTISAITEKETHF

| IC50 [2] [µM] | Structure (SMILES) | IC50 [1] [µM] |
| --- | --- | --- |
| – | COc1ccc(C2(O)CCN(CCCn3c4ccccc4c4ccccc43)CC2)cc1 [1-(3-(9H-carbazol-9-yl)propyl)-4-(4-methoxyphenyl)piperidin-4-ol] | 1.4 |
| – | Cc1ccsc1C(=CCCN(C)C1CCCc2o[nH]c(=O)c21)c1sccc1C (stereo not drawn) [4-((4,4-bis(3-methylthiophen-2-yl)but-3-enyl)(methyl)amino)-4,5,6,7-tetrahydrobenzo[d]isoxazol-3-ol] | 22 |
| 776 | O=C(O)CCCCCCn1ccnc1 [7-Imidazol-1-yl-heptanoic acid; hydrochloride] | – |
